Laboratory results reported in ChEMBL document CHEMBL4715745, “Synthesis and biological evaluation of novel FK228 analogues as potential isoform selective HDAC inhibitors” (Eur J Med Chem, 2016).

Experiments:
SNB-78 = assay: Growth inhibition of human SNB-78 cells measured after 48 hrs by sulforhodamine B assay; assay type: functional
How it was run: (§1)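 Panel of 39 human cancer cell lines tested at the Japanese Foundation for Cancer Research. Five concentrations per compound, spanning 10⁻¹¹–10⁻⁷ M, 10⁻¹⁰–10⁻⁶ M or 10⁻⁸–10⁻⁴ M, were used to build dose-response curves. GI₅₀ is the concentration giving 50% growth inhibition relative to control.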

MKN-74 = assay: Growth inhibition of human MKN-74 cells measured after 48 hrs by sulforhodamine B assay; assay type: functional; how it was run: as §1
OVCAR-8 = assay: Growth inhibition of human OVCAR-8 cells measured after 48 hrs by sulforhodamine B assay; assay type: functional; how it was run: as §1
St-4 = assay: Growth inhibition of human St-4 cells measured after 48 hrs by sulforhodamine B assay; assay type: functional; how it was run: as §1
HCC 2998 = assay: Growth inhibition of human HCC 2998 cells measured after 48 hrs by sulforhodamine B assay; assay type: functional; how it was run: as §1
DMS-114 = assay: Growth inhibition of human DMS-114 cells measured after 48 hrs by sulforhodamine B assay; assay type: functional; how it was run: as §1
U-251 = assay: Growth inhibition of human U-251 cells measured after 48 hrs by sulforhodamine B assay; assay type: functional; how it was run: as §1
MKN-7 = assay: Growth inhibition of human MKN-7 cells measured after 48 hrs by sulforhodamine B assay; assay type: functional; how it was run: as §1
DU-145 = assay: Growth inhibition of human DU-145 cells measured after 48 hrs by sulforhodamine B assay; assay type: functional; how it was run: as §1
HCT-15 = assay: Growth inhibition of human HCT-15 cells measured after 48 hrs by sulforhodamine B assay; assay type: functional; how it was run: as §1
[1] = Selectivity index, ratio of IC50 for mouse HDAC6 expressed in 293T cells to IC50 for human HDAC1 expressed in 293T cells using Ac-KGLGK(Ac)-MCA as substrate incubated for 30 mins in presence of 0.1 mM DTT by fluorescence plate reader assay; details: 0.5 h
How it was run: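 Ratio of HDAC6 IC₅₀ to HDAC1 IC₅₀, taken as selectivity for class I HDAC1 over class II HDAC6. Both enzyme assays were run in the presence of 0.1 mM DTT.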

NCI-H460 = assay: Growth inhibition of human NCI-H460 cells measured after 48 hrs by sulforhodamine B assay; assay type: functional; how it was run: as §1
NCI-H23 = assay: Growth inhibition of human NCI-H23 cells measured after 48 hrs by sulforhodamine B assay; assay type: functional; how it was run: as §1
KM12 = assay: Growth inhibition of human KM12 cells measured after 48 hrs by sulforhodamine B assay; assay type: functional; how it was run: as §1
ACHN = assay: Growth inhibition of human ACHN cells measured after 48 hrs by sulforhodamine B assay; assay type: functional; how it was run: as §1
MKN-1 = assay: Growth inhibition of human MKN-1 cells measured after 48 hrs by sulforhodamine B assay; assay type: functional; how it was run: as §1
[2] = molecular target: T1, Protein deacetylase HDAC6 (Mus musculus, UniProt Q9Z2V5); assay: Inhibition of mouse HDAC6 expressed in 293T cells using Ac-KGLGK(Ac)-MCA as substrate incubated for 30 mins in presence of 0.1 mM DTT by fluorescence plate reader assay; design: species or system HEK293T
T1 sequence (Q9Z2V5 whole entry): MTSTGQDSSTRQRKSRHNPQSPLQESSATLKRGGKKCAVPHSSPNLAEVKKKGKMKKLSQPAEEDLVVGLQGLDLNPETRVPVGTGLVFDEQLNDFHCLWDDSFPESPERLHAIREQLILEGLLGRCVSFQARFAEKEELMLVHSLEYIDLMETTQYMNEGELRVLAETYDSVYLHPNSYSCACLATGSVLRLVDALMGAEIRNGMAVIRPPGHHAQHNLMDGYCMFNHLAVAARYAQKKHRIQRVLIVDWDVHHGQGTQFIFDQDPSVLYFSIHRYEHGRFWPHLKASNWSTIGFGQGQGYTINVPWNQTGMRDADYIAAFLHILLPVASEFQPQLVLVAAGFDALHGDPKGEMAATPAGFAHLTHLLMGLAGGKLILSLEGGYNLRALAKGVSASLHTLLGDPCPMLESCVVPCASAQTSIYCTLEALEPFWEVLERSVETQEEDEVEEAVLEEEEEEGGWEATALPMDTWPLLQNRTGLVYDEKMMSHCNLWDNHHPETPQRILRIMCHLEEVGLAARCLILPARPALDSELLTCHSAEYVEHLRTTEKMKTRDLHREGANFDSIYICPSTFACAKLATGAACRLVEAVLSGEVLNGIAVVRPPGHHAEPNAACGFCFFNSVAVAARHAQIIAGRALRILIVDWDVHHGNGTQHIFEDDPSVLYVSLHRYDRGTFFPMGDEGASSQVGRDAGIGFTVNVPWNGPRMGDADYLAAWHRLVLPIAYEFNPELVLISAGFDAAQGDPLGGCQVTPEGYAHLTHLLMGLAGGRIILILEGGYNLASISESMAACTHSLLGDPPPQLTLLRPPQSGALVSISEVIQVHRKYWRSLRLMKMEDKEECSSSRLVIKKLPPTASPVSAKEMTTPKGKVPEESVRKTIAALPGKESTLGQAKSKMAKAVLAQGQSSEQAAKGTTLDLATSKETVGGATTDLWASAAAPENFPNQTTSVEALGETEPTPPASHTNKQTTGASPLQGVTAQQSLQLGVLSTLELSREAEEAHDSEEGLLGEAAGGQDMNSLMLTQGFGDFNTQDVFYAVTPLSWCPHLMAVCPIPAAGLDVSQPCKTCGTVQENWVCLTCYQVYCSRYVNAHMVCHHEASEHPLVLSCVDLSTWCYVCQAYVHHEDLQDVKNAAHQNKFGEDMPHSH
How it was run: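 HDAC enzyme assay run in the presence of 0.1 mM dithiothreitol (DTT); IC₅₀ determined.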

Histone deacetylase 1 = Histone deacetylase 1 (Homo sapiens, UniProt Q13547); assay: Inhibition of human HDAC1 expressed in 293T cells using Ac-KGLGK(Ac)-MCA as substrate incubated for 30 mins in presence of 0.1 mM DTT by fluorescence plate reader assay; design: species or system HEK293T
Histone deacetylase 1, sequence (Q13547 whole entry): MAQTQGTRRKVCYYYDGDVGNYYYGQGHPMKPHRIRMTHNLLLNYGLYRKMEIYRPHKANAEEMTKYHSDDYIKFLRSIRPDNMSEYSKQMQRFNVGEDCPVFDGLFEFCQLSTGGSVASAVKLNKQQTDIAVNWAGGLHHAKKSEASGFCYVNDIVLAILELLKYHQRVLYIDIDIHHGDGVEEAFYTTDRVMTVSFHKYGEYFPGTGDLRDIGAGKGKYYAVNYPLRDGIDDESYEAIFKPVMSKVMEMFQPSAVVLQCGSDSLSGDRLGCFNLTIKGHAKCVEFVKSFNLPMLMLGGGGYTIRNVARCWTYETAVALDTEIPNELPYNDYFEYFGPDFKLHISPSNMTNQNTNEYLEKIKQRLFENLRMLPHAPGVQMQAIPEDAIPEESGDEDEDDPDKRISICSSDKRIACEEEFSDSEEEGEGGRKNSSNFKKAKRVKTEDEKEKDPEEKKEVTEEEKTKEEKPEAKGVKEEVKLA

A549 = assay: Growth inhibition of human A549 cells measured after 48 hrs by sulforhodamine B assay; assay type: functional; how it was run: as §1
HT-29 = assay: Growth inhibition of human HT-29 cells measured after 48 hrs by sulforhodamine B assay; assay type: functional; how it was run: as §1
[3] = Growth inhibition of human HBC4 cells measured after 48 hrs by sulforhodamine B assay; assay type: functional; how it was run: as §1
SF-295 = assay: Growth inhibition of human SF-295 cells measured after 48 hrs by sulforhodamine B assay; assay type: functional; how it was run: as §1
PC-3 = assay: Growth inhibition of human PC-3 cells measured after 48 hrs by sulforhodamine B assay; assay type: functional; how it was run: as §1
SF-268 = assay: Growth inhibition of human SF-268 cells measured after 48 hrs by sulforhodamine B assay; assay type: functional; how it was run: as §1
OVCAR-5 = assay: Growth inhibition of human OVCAR-5 cells measured after 48 hrs by sulforhodamine B assay; assay type: functional; how it was run: as §1
NCI-H522 = assay: Growth inhibition of human NCI-H522 cells measured after 48 hrs by sulforhodamine B assay; assay type: functional; how it was run: as §1
LOX IMVI = assay: Growth inhibition of human LOX IMVI cells measured after 48 hrs by sulforhodamine B assay; assay type: functional; how it was run: as §1
OVCAR-4 = assay: Growth inhibition of human OVCAR-4 cells measured after 48 hrs by sulforhodamine B assay; assay type: functional; how it was run: as §1
DMS-273 = assay: Growth inhibition of human DMS-273 cells measured after 48 hrs by sulforhodamine B assay; assay type: functional; how it was run: as §1
NCI-H226 = assay: Growth inhibition of human NCI-H226 cells measured after 48 hrs by sulforhodamine B assay; assay type: functional; how it was run: as §1
SK-OV-3 = assay: Growth inhibition of human SK-OV-3 cells measured after 48 hrs by sulforhodamine B assay; assay type: functional; how it was run: as §1
SNB-75 = assay: Growth inhibition of human SNB-75 cells measured after 48 hrs by sulforhodamine B assay; assay type: functional; how it was run: as §1
MKN-28 = assay: Growth inhibition of human MKN-28 cells measured after 48 hrs by sulforhodamine B assay; assay type: functional; how it was run: as §1
MCF7 = assay: Growth inhibition of human MCF7 cells measured after 48 hrs by sulforhodamine B assay; assay type: functional; how it was run: as §1
[4] = Growth inhibition of human BSY1 cells measured after 48 hrs by sulforhodamine B assay; assay type: functional; details: BSY-1; how it was run: as §1
MDA-MB-231 = assay: Growth inhibition of human MDA-MB-231 cells measured after 48 hrs by sulforhodamine B assay; assay type: functional; how it was run: as §1
SF-539 = assay: Growth inhibition of human SF-539 cells measured after 48 hrs by sulforhodamine B assay; assay type: functional; how it was run: as §1
MKN-45 = assay: Growth inhibition of human MKN-45 cells measured after 48 hrs by sulforhodamine B assay; assay type: functional; how it was run: as §1
RXF 631 = assay: Growth inhibition of human RXF 631 cells measured after 48 hrs by sulforhodamine B assay; assay type: functional; how it was run: as §1
HCT-116 = assay: Growth inhibition of human HCT-116 cells measured after 48 hrs by sulforhodamine B assay; assay type: functional; how it was run: as §1
OVCAR-3 = assay: Growth inhibition of human OVCAR-3 cells measured after 48 hrs by sulforhodamine B assay; assay type: functional; how it was run: as §1
[5] = Growth inhibition of human HBC5 cells measured after 48 hrs by sulforhodamine B assay; assay type: functional; how it was run: as §1

`CC(C)C[C@H]1NC(=O)[C@H]2CSSCC/C=C/[C@H](CC(=O)N[C@H](C(C)C)C(=O)N2)OC(=O)CNC1=O` showed a GI50 (SNB-78) of 30 nM, a GI50 (MKN-74) of 44 nM and a GI50 (OVCAR-8) of 42 nM. For the same compound, the GI50 (St-4) was 230 nM, the GI50 (HCC 2998) was 27 nM and the GI50 (DMS-114) was 36 nM. For the same compound, the GI50 (U-251) was 10 nM, the GI50 (MKN-7) was 280 nM and the GI50 (DU-145) was 37 nM. For the same compound, the GI50 (HCT-15) was 590 nM, the “Ratio IC50” value [1] was 8804 and the GI50 (NCI-H460) was 39 nM. The GI50 (NCI-H23) was 39 nM, the GI50 (KM12) was 33 nM and the GI50 (ACHN) was 200 nM. For the same compound, the GI50 (MKN-1) was 21 nM, the IC50 [2] was 8450 nM and the IC50 (Histone deacetylase 1) was 0.96 nM. The GI50 (A549) was 23 nM, the GI50 (HT-29) was 33 nM and the GI50 [3] was 70 nM. The GI50 (SF-295) was 1100 nM, the GI50 (PC-3) was 69 nM and the GI50 (SF-268) was 11 nM. The GI50 (OVCAR-5) was 31 nM, the GI50 (NCI-H522) was 10 nM and the GI50 (LOX IMVI) was 23 nM. It also gave a GI50 (OVCAR-4) of 87 nM, a GI50 (DMS-273) of 74 nM and a GI50 (NCI-H226) of 59 nM. The GI50 (SK-OV-3) was 23 nM, the GI50 (SNB-75) was 43 nM and the GI50 (MKN-28) was 270 nM. The GI50 (MCF7) was 52 nM, the GI50 [4] was 69 nM and the GI50 (MDA-MB-231) was 39 nM. The GI50 (SF-539) was 57 nM, the GI50 (MKN-45) was 240 nM and the GI50 (RXF 631) was 68 nM. For the same compound, the GI50 (HCT-116) was 22 nM, the GI50 (OVCAR-3) was 40 nM and the GI50 [5] was 270 nM.
Work on `CC(C)[C@H]1NC(=O)C[C@H]2/C=C/CCSSC[C@@H](NC1=O)C(=O)N[C@@H](Cc1ccccc1)C(=O)NCC(=O)O2` yielded a GI50 (SNB-78) of 540 nM, a GI50 (MKN-74) of 500 nM and a GI50 (OVCAR-8) of 1400 nM. For the same compound, the GI50 (St-4) was 2000 nM, the GI50 (HCC 2998) was 1100 nM and the GI50 (DMS-114) was 620 nM. The GI50 (U-251) was 1500 nM, the GI50 (MKN-7) was 1900 nM and the GI50 (DU-145) was 590 nM. The GI50 (HCT-15) was 26000 nM, the “Ratio IC50” value [1] was 9 and the GI50 (NCI-H460) was 1100 nM. It also gave a GI50 (NCI-H23) of 1100 nM, a GI50 (KM12) of 740 nM and a GI50 (ACHN) of 11000 nM. The GI50 (MKN-1) was 290 nM, the IC50 [2] was 355 nM and the IC50 (Histone deacetylase 1) was 40.8 nM. The GI50 (A549) was 880 nM, the GI50 (HT-29) was 570 nM and the GI50 [3] was 690 nM. For the same compound, the GI50 (SF-295) was 1800 nM, the GI50 (PC-3) was 1100 nM and the GI50 (SF-268) was 220 nM. It also gave a GI50 (OVCAR-5) of 1400 nM, a GI50 (NCI-H522) of 200 nM and a GI50 (LOX IMVI) of 160 nM. For the same compound, the GI50 (OVCAR-4) was 1900 nM, the GI50 (DMS-273) was 1500 nM and the GI50 (NCI-H226) was 1200 nM. It also gave a GI50 (SK-OV-3) of 1200 nM, a GI50 (SNB-75) of 1300 nM and a GI50 (MKN-28) of 2100 nM. The GI50 (MCF7) was 1900 nM, the GI50 [4] was 1300 nM and the GI50 (MDA-MB-231) was 1200 nM. The GI50 (SF-539) was 860 nM, the GI50 (MKN-45) was 1800 nM and the GI50 (RXF 631) was 1800 nM. For the same compound, the GI50 (HCT-116) was 250 nM, the GI50 (OVCAR-3) was 1100 nM and the GI50 [5] was 1900 nM.
